Assay outcomes from PubChem.
Sampled rows, rich in hits. Any-hit rate of the full collection: about 4.1%.
hERG rescue: hERG rescue from dofetilide block, primary screen, cell-based, CHO-hERG, FluxOR thallium flux, dofetilide IC70; Voltage-gated inwardly rectifying potassium channel KCNH2 (Homo sapiens), Q12809; dofetilide IC70 present; activation (rescue from dofetilide block), less the hit threshold, % at 10 µM; hit rate 0.51% among 310,000;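 active = activation above the mean of controls blocked by dofetilide plus 5 SD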;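 also: thallium influx through hERG after potassium depolarization seen as dye fluorescence rise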
KCNK9 block: KCNK9 potassium channel inhibitors, primary screen, HEK293 cells, thallium flux. Potassium channel subfamily K member 9 (Homo sapiens), Q9NPC2. FluxOR thallium flux fluorescence; active compounds read low. B-score at 10 µM. hit rate 1.2% among 310,000;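 active = ratio B-score over 3 SD below the library mean, with starting fluorescence within 5 SD of its mean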;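 also: negative B-score means less thallium flux so channel inhibition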
KCNK3 inh: human KCNK3 channel inhibitors, primary screen, CHO cells, FluxOR thallium flux, B-score; Potassium channel subfamily K member 3 (Homo sapiens), O14649; FluxOR fluorescence; active compounds read low; B-score at 10 µM; hit rate 0.84% among 340,000; AID 602410, 2012;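 active = B-score under library mean minus 4 SD, starting fluorescence ratio at most library mean plus 5 SD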;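 also: more negative B-score means stronger inhibition of thallium flux through KCNK3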
KCNQ1 block: inhibitors of human KCNQ1 channel, primary screen, cell-based, thallium flux, high-throughput | Potassium voltage-gated channel subfamily KQT member 1 (Homo sapiens), P51787 | CHO-K1 KCNQ1, FluxOR thallium flux fluorescence; active compounds read high | B-score at 10 µM | hit rate 1.3% among 310,000 | AID 2642, 2010;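 active = compounds whose thallium flux B-score, printed positive for inhibition, exceeds three library SD while starting fluorescence stays within three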;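 also: channel opened by potassium depolarization with thallium stimulus after 20 min compound exposure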
KCNQ1 pot: potentiators or activators of KCNQ1 channel, primary screen, cell-based, thallium flux, high-throughput; B-score at 10 µM; hit rate 0.35% among 310,000; CHO-K1 KCNQ1, thallium flux FluxOR fluorescence; active compounds read high; Potassium voltage-gated channel subfamily KQT member 1 (Homo sapiens), P51787;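 active = fluorescence ratio B-score, a plate-corrected score, at least three library SD, with initial intensity B-score within 5 SD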
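Assay system: CHO-K1 cells stably expressing KCNQ1; Medium: assay buffer with matched DMSO; Also added: K+/Tl+ depolarizing stimulus; Dosing: single dose; Timing: dye 90 min, compound 20 min, room temperature; Measured by: kinetic FluxOR thallium fluorescence, 10-s 1-Hz baseline, 110-s post-stimulus read; Read-out: peak-minus-minimum fluorescence over initial fluorescence, negative-control normalized, B-scored.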
Cl transport mod: KCC2 cotransporter modulators, thallium flux, primary screen, cell-based, HEK293 KCC2, FluoZin-2 fluorescence, MLSMR. KCC2 cells, thallium flux FluoZin-2 fluorescence. B-score of Tl+ flux slope (higher = more flux/activation; lower = inhibition) at 10 µM. hit rate 2.2% among 190,000. AID 1456, 2008;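 active = thallium flux slope and its plate-corrected score both differing from the plate sample mean at a set confidence after two filtering rounds, in either direction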;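 also: slope of fluorescence scaled to starting intensity during 10 to 20 s after thallium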
KCNQ1 inh valid: KCNQ1 potassium channel inhibitors, confirmation, cell-based, Tl flux, duplicate; inhibition, % at 10 µM; KCNQ1 cell line, FluxOR thallium flux fluorescence; hit rate 93% among 1,600; shares compounds with KCNQ1 block;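 active = primary screen active, with duplicate mean exceeding buffer control mean plus 3 SD of buffer wells, cut at about 28% in these data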
CHO KCNQ1 ctr: thallium flux effects in parental CHO cells, counter-screen for KCNQ1 inhibitor project, cell-based, Tl flux | parental CHO-K1, FluxOR thallium flux fluorescence ratio; active compounds read low; zero means no signal rise above baseline | hit rate 21% among 1,600 | fluorescence ratio (Tl flux) at 10 µM | shares compounds with KCNQ1 block;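 active = mean of duplicate thallium-flux fluorescence ratios in parental host cells more than 5 SD below the buffer control mean, cut at about 0.38 in these data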;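 also: ratio is peak minus minimum fluorescence divided by baseline fluorescence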
KCNQ1 APC inh: KCNQ1 channel inhibitors, confirmation, orthogonal assay, cell-based, automated electrophysiology; hit rate 20% among 490; calls only at 10 µM; KCNQ1-CHO cells, automated patch clamp current; shares compounds with KCNQ1 block;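 active = KCNQ1 current drop exceeding 3 SD of negative control wells, seen in both duplicate runs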;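 also: steady state current during a 2 s step from -80 to +40 mV; negative values mean current inhibition and positive values mean potentiation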
KCNQ2 spec: KCNQ2 channel inhibition, selectivity assay for KCNQ1 inhibitor project, cell-based; shares compounds with KCNQ1 block; KCNQ2 cells, FluxOR thallium flux fluorescence; inhibition, % at 10 µM; hit rate 71% among 1,600; AID 651746, 2012;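 active = mean percent inhibition of the KCNQ2 thallium signal more than 5 SD above the buffer-only control wells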;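 also: KCNQ2 expressed in CHO cells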
KCNQ1 KCNE1 spec: KCNQ1/KCNE1 channel inhibition, selectivity assay for KCNQ1 inhibitor project, CHO-K1 cells, thallium flux, FluxOR | shares compounds with KCNQ1 block | hit rate 77% among 1,600 | FluxOR thallium flux fluorescence | inhibition, % at 10 µM | AID 652147, 2013;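 active = mean percent inhibition of duplicate wells above the buffer-only control mean plus 3 SD of those controls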
KCNK9 block conf: KCNK9 potassium channel inhibitors, confirmation, HEK293 cells, thallium flux, duplicate; AID 492992, 2010; shares compounds with KCNK9 block; hit rate 43% among 4,900; inhibition, % at 10 µM; FluxOR thallium flux fluorescence;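 active = thallium signal inhibited by more than 5 SD of the compound-free buffer control wells, on both duplicate plates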
Kir21 sel: mouse Kir2.1 channel inhibition, confirmation, selectivity assay for KCNK9 modulator project, cell-based, HEK293, thallium flux | Kir2.1 cells, FluxOR thallium flux fluorescence | shares compounds with KCNK9 block | hit rate 4% among 4,900 | inhibition, % at 10 µM;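 active = thallium signal drop more than 5 SD beyond the mean of the no-compound control wells, seen in both duplicate plates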;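 also: signal is fluorescence rise after thallium addition divided by baseline fluorescence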
HEK293 Tl ctr: thallium flux in non-induced HEK293 cells, confirmation, counter-screen for KCNK9 inhibitor project, cell-based, second counter screen, non-induced KCNK9-HEK293; hit rate 40% among 4,900; shares compounds with KCNK9 block; inhibition, % at 10 µM; FluxOR thallium flux; AID 492997, 2010;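 active = thallium signal drop beyond 5 SD of the untreated control mean, on both duplicate plates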
KCNK3 inh conf: retest of human KCNK3 channel inhibitors, confirmation, CHO cells, FluxOR thallium flux, triplicate; hit rate 99% among 2,400; shares compounds with KCNK3 inh; FluxOR fluorescence; 0% buffer, 100% carvedilol maximal block; AID 651638, 2012; ratio percent of control, % at 10 µM;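 active = ratio percent of control, averaged over triplicates, above buffer control mean plus 5 SD, cut at about 64% in these data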;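 also: ratio is the fluorescence rise from min to max over baseline after thallium stimulus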
KCNK3 uninduced: thallium flux inhibition in non-induced cells, primary screen, counter-screen for KCNK3 inhibitor project, cell-based, non-induced KCNK3 line, FluxOR thallium, triplicate | shares compounds with KCNK3 inh | non-induced KCNK3 parental cells; active compounds read low | thallium flux ratio (lower = more inhibition) at 10 µM | hit rate 40% among 2,400;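 active = thallium flux ratio, averaged over three wells, more than 5 SD below the buffer control mean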;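 also: host cells are CHO cells without KCNK3 induction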
Numbers stand for hits.

For O=C(CSc1nc(=O)n(CCCN2CCOCC2)c2c1CCC2)Nc1cccc(F)c1 the results were hERG rescue inactive, KCNK9 block inactive, KCNK3 inh inactive, KCNQ1 block inactive and KCNQ1 pot inactive.
For CCc1nc(N2CCN(Cc3ccc4c(c3)OCO4)CC2)c2oc3ccccc3c2n1 the results were hERG rescue inactive, KCNK9 block inactive, KCNK3 inh -8.96, KCNQ1 block 9, KCNQ1 pot inactive, Cl transport mod inactive, KCNQ1 inh valid 127.5, CHO KCNQ1 ctr inactive, KCNQ1 APC inh inactive, KCNQ2 spec 105.0%, KCNQ1 KCNE1 spec 179.0%, KCNK3 inh conf 109.3 and KCNK3 uninduced 0.143.
COc1ccc(-n2cc(-c3ccccc3)c3c(N4CC(C)OC(C)C4)ncnc32)cc1 (configuration not stated) was read as hERG rescue inactive, KCNK9 block inactive, KCNK3 inh -11, KCNQ1 block 12, KCNQ1 pot inactive, Cl transport mod inactive, KCNQ1 inh valid 121, CHO KCNQ1 ctr inactive, KCNQ1 APC inh inactive, KCNQ2 spec 142%, KCNQ1 KCNE1 spec 170%, KCNK3 inh conf 114 and KCNK3 uninduced 0.13.
`Cc1ccc(-c2cccc(C(=O)NCc3ccccc3)n2)c2ccccc12` gave hERG rescue inactive, KCNK9 block inactive, KCNK3 inh inactive, KCNQ1 block inactive, KCNQ1 pot inactive, Cl transport mod inactive, KCNK9 block conf inactive, Kir21 sel inactive and HEK293 Tl ctr inactive.
Clc1ccc(/C=C/c2nc3ccccc3[nH]2)c(Cl)c1 was read as hERG rescue inactive, KCNK9 block inactive, KCNK3 inh -11.1, KCNQ1 block 14, KCNQ1 pot inactive, KCNQ1 inh valid 112.5, CHO KCNQ1 ctr 0.322, KCNQ2 spec 107.3%, KCNQ1 KCNE1 spec 76.0%, KCNK3 inh conf 115.0 and KCNK3 uninduced 0.1.
Screening CCC(C)c1ccc(NC(=S)NCc2cccs2)cc1 (configuration not stated) returned hERG rescue inactive, KCNK9 block inactive, KCNK3 inh -9.5, KCNQ1 block 7, KCNQ1 pot inactive, Cl transport mod inactive, KCNQ1 inh valid 90, CHO KCNQ1 ctr inactive, KCNQ1 APC inh active, KCNQ2 spec 61%, KCNQ1 KCNE1 spec 95%, KCNK3 inh conf 111 and KCNK3 uninduced inactive.
For Cc1csc2c(N3CCN(C(=O)c4ccc(C(C)(C)C)cc4)CC3)ncnc12 the results were hERG rescue inactive, KCNK9 block inactive, KCNK3 inh -9.77, KCNQ1 block 9, KCNQ1 pot inactive, Cl transport mod inactive, KCNQ1 inh valid 138.5, CHO KCNQ1 ctr 0.304, KCNQ2 spec 137.3%, KCNQ1 KCNE1 spec 169.5%, KCNK3 inh conf 130.0 and KCNK3 uninduced inactive.
`Cc1cc(C)n2nc(C(=O)OCC(=O)N(CC(C)C)C3CCS(=O)(=O)C3)nc2n1` (configuration not stated) gave KCNK3 inh inactive.
Screening Cc1ccc(C(=O)O)cc1N=Cc1cc(Br)cc(Br)c1O returned hERG rescue inactive, KCNK9 block inactive, KCNK3 inh inactive, KCNQ1 block inactive, KCNQ1 pot inactive and Cl transport mod inactive.
Screening Cc1c(C(=O)N(C)C2CCCCC2)sc2ncnc(N3CCN(c4ccccc4)CC3)c12 returned hERG rescue inactive, KCNK9 block inactive, KCNK3 inh inactive, KCNQ1 block inactive, KCNQ1 pot inactive, KCNK9 block conf inactive, Kir21 sel inactive and HEK293 Tl ctr inactive.
`O=C(O)c1ccc2c(=O)n3cc(C(=O)c4ccccc4O)cc(Cl)c3nc2c1` gave hERG rescue inactive, KCNK9 block inactive, KCNK3 inh inactive, KCNQ1 block inactive, KCNQ1 pot inactive and Cl transport mod inactive.
